Experimental data as given in ChEMBL document CHEMBL4251567 (Eur J Med Chem, 2018).

Assays:
[1] = target: T1, Histone deacetylase (Homo sapiens) (UniProt Q13547+O15379+Q9UBN7+Q92769+Q9UQL6+Q8WUI4+Q9BY41+Q96DB2+P56524+Q9UKV0+Q969S8); test: Inhibition of HDAC in human HeLa-S3 cell lysates assessed as residual activity at 2.5 x 10^-6 M preincubated for 15 mins followed by HDAC-Glo substrate addition measured after 35 mins by […] relative to control; type: protein assay
How it was run: (§1)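 Lysate (1 μg total protein) in HDAC-Glo buffer was preincubated with inhibitor in DMSO for 15 min at room temperature. HDAC-Glo substrate/developer reagent was added and luminescence read after 35 min. Concentrations are final. Signal corrected for a no-lysate blank; % of DMSO control.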

[2] = target: T1, Histone deacetylase (Homo sapiens); test: Inhibition of HDAC in human HeLa-S3 cell lysates assessed as residual activity at 1 x 10^-5 M preincubated for 15 mins followed by HDAC-Glo substrate addition measured after 35 mins by […] relative to control; type: protein assay; how it was run: as §1
[3] = target: T1, Histone deacetylase (Homo sapiens); test: Inhibition of HDAC in human HeLa-S3 cell lysates assessed as residual activity at 6.25 x 10^-6 M preincubated for 15 mins followed by HDAC-Glo substrate addition measured after 35 mins by […] relative to control; type: protein assay
[4] = target: Histone deacetylase 1 (Homo sapiens) (UniProt Q13547); test: Inhibition of HDAC1 in human HeLa-S3 cell lysates assessed as remaining activity at […] preincubated for 15 mins followed by HDAC-Glo substrate addition measured after 30 to 40 mins by […] relative to control
Chain of Histone deacetylase 1 (Homo sapiens) (Q13547 whole entry): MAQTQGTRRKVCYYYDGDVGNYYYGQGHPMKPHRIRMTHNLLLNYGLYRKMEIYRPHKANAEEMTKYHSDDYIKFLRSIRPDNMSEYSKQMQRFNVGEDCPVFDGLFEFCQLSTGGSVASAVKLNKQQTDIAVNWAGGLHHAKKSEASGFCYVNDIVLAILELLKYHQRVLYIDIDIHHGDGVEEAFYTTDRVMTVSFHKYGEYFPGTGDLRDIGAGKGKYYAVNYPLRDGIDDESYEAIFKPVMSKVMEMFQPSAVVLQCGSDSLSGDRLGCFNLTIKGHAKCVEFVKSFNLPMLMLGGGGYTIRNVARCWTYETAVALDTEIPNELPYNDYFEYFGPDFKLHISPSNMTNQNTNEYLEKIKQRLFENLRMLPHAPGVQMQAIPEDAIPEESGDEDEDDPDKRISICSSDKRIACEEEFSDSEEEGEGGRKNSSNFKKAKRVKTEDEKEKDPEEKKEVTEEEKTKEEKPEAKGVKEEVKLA

Histone deacetylase = test: Inhibition of HDAC in human HeLa-S3 cell lysates preincubated for 15 mins followed by HDAC-Glo substrate addition measured after 35 mins by fluorimetric method; type: protein assay
[5] = target: Histone deacetylase 3 (Homo sapiens) (UniProt O15379); test: Inhibition of HDAC3 in human HeLa-S3 cell lysates assessed as remaining activity at […] preincubated for 15 mins followed by HDAC-Glo substrate addition measured after 30 to 40 mins by […] relative to control
Chain of Histone deacetylase 3 (Homo sapiens) (O15379 whole entry): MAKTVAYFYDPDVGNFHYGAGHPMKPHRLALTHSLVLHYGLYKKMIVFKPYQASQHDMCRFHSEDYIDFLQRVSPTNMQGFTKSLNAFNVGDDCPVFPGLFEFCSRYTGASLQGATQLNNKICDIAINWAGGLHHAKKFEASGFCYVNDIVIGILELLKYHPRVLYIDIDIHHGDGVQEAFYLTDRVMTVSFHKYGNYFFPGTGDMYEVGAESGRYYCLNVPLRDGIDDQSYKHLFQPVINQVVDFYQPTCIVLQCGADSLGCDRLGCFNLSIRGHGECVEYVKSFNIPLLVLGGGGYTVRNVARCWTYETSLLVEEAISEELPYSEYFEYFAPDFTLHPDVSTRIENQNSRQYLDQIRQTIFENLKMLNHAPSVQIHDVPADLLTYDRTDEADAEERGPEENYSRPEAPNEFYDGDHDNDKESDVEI

[6] = target: T1, Histone deacetylase (Homo sapiens); test: Inhibition of HDAC in human HeLa-S3 cell lysates assessed as residual activity at 1.25 x 10^-6 M preincubated for 15 mins followed by HDAC-Glo substrate addition measured after 35 mins by […] relative to control; type: protein assay; how it was run: as §1
[7] = target: T1, Histone deacetylase (Homo sapiens); test: Inhibition of HDAC in human HeLa-S3 cell lysates assessed as residual activity at 5 x 10^-6 M preincubated for 15 mins followed by HDAC-Glo substrate addition measured after 35 mins by fluorimetric method relative to control; type: protein assay; how it was run: as §1
[8] = target: Histone deacetylase 2 (Homo sapiens) (UniProt Q92769); test: Inhibition of HDAC2 in human HeLa-S3 cell lysates assessed as remaining activity at […] preincubated for 15 mins followed by HDAC-Glo substrate addition measured after 30 to 40 mins by […] relative to control
Chain of Histone deacetylase 2 (Homo sapiens) (Q92769 whole entry): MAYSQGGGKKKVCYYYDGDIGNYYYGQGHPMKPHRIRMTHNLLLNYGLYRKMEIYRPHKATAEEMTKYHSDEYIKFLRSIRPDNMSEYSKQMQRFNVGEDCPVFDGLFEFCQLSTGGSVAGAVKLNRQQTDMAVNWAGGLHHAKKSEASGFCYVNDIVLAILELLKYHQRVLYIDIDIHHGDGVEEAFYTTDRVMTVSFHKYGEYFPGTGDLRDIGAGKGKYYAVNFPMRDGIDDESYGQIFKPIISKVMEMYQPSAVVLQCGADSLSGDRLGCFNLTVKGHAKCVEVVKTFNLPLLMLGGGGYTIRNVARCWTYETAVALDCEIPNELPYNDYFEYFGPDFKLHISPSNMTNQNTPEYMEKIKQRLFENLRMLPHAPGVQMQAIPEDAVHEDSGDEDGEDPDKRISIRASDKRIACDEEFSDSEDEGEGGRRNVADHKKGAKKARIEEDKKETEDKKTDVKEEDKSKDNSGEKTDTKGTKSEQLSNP

[9] = target: T2, Protein deacetylase HDAC6 (Homo sapiens) (UniProt Q9UBN7); test: Inhibition of HDAC6 in human HeLa-S3 cell lysates assessed as remaining activity at […] preincubated for 15 mins followed by HDAC-Glo substrate addition measured after 30 to 40 mins by […] relative to control
T2 sequence (whole entry): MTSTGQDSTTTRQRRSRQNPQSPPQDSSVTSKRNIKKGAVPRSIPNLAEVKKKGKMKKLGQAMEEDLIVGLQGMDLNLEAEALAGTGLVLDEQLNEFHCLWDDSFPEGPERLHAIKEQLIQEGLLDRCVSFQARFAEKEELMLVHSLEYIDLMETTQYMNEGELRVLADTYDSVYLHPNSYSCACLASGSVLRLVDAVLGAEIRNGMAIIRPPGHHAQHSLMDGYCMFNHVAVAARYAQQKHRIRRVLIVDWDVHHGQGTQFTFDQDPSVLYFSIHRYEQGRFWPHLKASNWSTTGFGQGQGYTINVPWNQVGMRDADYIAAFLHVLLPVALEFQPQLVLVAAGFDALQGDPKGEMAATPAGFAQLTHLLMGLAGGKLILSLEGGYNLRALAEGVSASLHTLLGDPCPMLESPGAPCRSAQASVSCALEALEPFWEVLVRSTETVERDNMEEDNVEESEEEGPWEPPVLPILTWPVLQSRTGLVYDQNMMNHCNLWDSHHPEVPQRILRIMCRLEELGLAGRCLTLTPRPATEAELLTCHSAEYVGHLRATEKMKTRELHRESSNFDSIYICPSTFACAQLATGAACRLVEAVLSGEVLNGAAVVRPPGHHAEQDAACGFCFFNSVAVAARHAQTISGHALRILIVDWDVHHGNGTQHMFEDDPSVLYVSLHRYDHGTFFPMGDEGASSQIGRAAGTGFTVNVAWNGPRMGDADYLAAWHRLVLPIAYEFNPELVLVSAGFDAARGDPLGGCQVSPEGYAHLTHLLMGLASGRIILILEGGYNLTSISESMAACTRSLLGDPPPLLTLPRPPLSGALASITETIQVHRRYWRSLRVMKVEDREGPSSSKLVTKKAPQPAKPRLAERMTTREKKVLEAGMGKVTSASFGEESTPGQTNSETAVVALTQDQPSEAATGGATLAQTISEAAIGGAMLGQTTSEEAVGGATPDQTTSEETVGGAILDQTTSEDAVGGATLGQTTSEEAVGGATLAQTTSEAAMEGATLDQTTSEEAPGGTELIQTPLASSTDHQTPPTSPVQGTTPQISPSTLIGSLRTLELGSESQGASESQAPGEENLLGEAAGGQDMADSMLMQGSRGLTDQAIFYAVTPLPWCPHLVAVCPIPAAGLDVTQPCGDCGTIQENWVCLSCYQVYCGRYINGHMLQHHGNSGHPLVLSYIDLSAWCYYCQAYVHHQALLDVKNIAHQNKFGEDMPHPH

Activity [1]: 60%
Activity [2]: 17%
Activity [3]: 91%
Activity [4]: 75%
IC50 (Histone deacetylase): 3.3 µM
Activity [5]: 78%
Activity [6]: 79%
Activity [7]: 38%
Activity [8]: 90%
Activity [9]: 26%
Structure (SMILES): CC(CCCC(=O)Nc1ccccc1)CCC(=O)NO (stereo not given)
